Key:
Assay type in all cases: functional, cell-based
[1] = system: Jurkat; assay: Cytotoxicity against human Jurkat T cells after 20 hrs by WST1 assay
How it was run: (§1)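 WST-1 cell viability read-out after 2.5, 20 and 72 h exposure; compounds tested over 0.5 to 80 µM. Cells: CD4+ Jurkat T-cells (ATCC TIB-152), Bcl-2-transfected Jurkat, and HL-60 (ATCC CCL-240). Maximal standard deviation 10% (absolute).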

[2] = system: HL-60; assay: Cytotoxicity against human HL60 after 20 hrs by WST1 assay; conditions: HL-60, 20 h; how it was run: as §1
[3] = system: Jurkat; assay: Cytotoxicity against human Jurkat T cells overexpressing Bcl2 after 20 hrs by WST1 assay; how it was run: as §1
[4] = system: HL-60; assay: Induction of apoptosis in human HL60 cells by FACS
How it was run: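 HL-60 cells (10^6 per sample) exposed 24 h, washed in cold PBS with 1% bovine calf serum and spun at 200g, 4 °C. Staining with annexin V-FITC (2 µg/mL) in HEPES binding buffer, pH 7.4, 10 min on ice in the dark, then 1 µg PI per tube. Flow cytometry within 20 min; annexin V-FITC-positive cells in the gated population scored apoptotic. Taxol 500 nM positive control, untreated negative control.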

| SMILES | IC50 [1] [µM] | IC50 [2] [µM] | IC50 [3] [µM] | Activity [4] |
| --- | --- | --- | --- | --- |
| CC#CC#C/C=C1\C=C[C@@]2(CC=CO2)O1 | 4.7 | 6.1 | 8.4 | – |
| CC#CC#C/C=C1\C=C[C@@]2(CCCO2)O1 | 11.2 | 16.2 | 14.1 | – |
| CC#CC#C/C=C1\C=C[C@]2(OC=CC2OC(C)=O)O1 (stereo partly drawn) | 6.4 | 4 | 6.9 | Dose-dependent effect |
| CC#CC#C/C=C1/C=CC2(CCC(OC)O2)O1 (racemic) [FLOSCULIN C] | 10.8 | 16.7 | 16.9 | – |
| CC#CC#C/C=C1/C=C[C@]2(OC=CC2OC(C)=O)O1 (stereo partly drawn) | 4.1 | 4.2 | 5.2 | Dose-dependent effect |
| CC#CC#C/C=C1/O[C@@]2(OC=C[C@H]2OC(C)=O)[C@@H](O)[C@@H]1Cl [FLOSCULIN A] | 13.2 | 18.9 | 19.1 | – |
| CC#CC#C/C=C1\C=CC2(CCC(OC)O2)O1 (racemic) [FLOSCULIN B] | 15.2 | 18.3 | 19.2 | – |
| C=C1C(=O)O[C@@H]2C[C@@H](C)[C@@H]3C=CC(=O)[C@@]3(C)[C@@H](O)[C@H]12 [HELENALIN] | 0.46 | 0.7 | – | – |
| CC#CC#C/C=C1/C=C[C@@]2(CC=CO2)O1 | 3.8 | 5.6 | 7.2 | – |
